DAGLB inh = DAGLB lipase inhibitors, primary screen, biochemical, fluorescence, HTS. AID 504411, 2011. inhibition, % at 5.17 µM. HEK293T DAGLB membrane lysate, EnzChek fluorogenic substrate. Diacylglycerol lipase-beta (Homo sapiens), Q8NCG7. actives 0.059% (n = 340,000); in the data active means inhibition above about 34%;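 further: 0% = enzyme with vehicle and 100% = wells lacking enzyme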
Tn6 DDE FP = inhibitors of Tn6 peptide binding to fibrin DD(E), primary screen, biochemical, fluorescence polarization, human fibrin, Tn6 probe; actives 0.21% (n = 370,000); Fibrin DD(E) TRITC-Tn6 fluorescence polarization displacement; Fibrinogen beta chain (Homo sapiens), P02675; inhibition, % at 8.3 µM;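 active means inhibition above a per-campaign cutoff: mean of compounds within control limits plus 3 SD, cut at about 15% in these data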;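 further: 0% = median of all compound wells on the plate and 100% = blocking peptide control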
Target sequence (P02675 whole entry, looked up): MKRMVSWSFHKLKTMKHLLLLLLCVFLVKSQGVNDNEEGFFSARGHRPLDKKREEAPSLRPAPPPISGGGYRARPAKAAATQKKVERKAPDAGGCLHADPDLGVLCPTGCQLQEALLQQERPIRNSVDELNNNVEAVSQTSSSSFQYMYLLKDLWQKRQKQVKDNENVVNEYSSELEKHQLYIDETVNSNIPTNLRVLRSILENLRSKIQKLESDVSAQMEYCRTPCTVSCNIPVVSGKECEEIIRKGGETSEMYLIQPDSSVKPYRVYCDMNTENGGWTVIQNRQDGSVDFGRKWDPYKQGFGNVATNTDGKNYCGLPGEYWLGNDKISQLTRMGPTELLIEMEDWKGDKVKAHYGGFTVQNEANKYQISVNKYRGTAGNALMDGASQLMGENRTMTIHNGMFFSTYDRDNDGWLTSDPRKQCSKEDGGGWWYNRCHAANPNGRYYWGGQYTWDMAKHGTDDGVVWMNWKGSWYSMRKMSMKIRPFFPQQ
Cardio protect = cardioprotection against H2O2-induced cell death, primary screen, uHTS, H9c2 cells, ATPLite luminescence | actives 0.63% (n = 360,000) | H9c2 cardiomyocytes, H2O2 injury protection, 2 h | protection from H2O2 cell death, % at 20 µM | AID 588492, 2011;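 active means compounds giving at least 50% protection of heart cells from peroxide-induced death in the single-dose screen, raw or plate-pattern-corrected value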;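 further: 0% = DMSO wells with peroxide and 100% = DMSO wells without peroxide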
TAG inh = inhibitors of triacylglycerol accumulation, primary screen, cell-based, uHTS, fluorescence, H9c2; H9c2 cells, Nile Red lipid (TAG) fluorescence; cells loaded with 200 µM oleic acid; inhibition, % at 12.5 µM; actives 0.66% (n = 230,000);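 active means pattern-corrected inhibition of lipid staining of at least 50% with the nuclear-stain viability signal not falling by more than 50%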;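 further: 0% = DMSO wells and 100% = triacsin C control wells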
DDE Tn7 FP inh = inhibitors of Tn7 peptide binding to fibrin DD(E), primary screen, biochemical, fluorescence polarization, human fibrin, Tn7 probe | AID 720508, 2013 | inhibition, % at 8.3 µM | Fibrinogen beta chain (Homo sapiens), P02675 | FP displacement of FITC-Tn7 peptide from fibrin DD(E); 0% = median of compound wells per plate | actives 0.13% (n = 370,000);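 active means inhibition above the mean of compounds falling within the control limits plus 3 SD of them, cut at about 14% in these data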;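 further: 0% = plate median of compound wells and 100% = 10 µM Aha-Tn7 peptide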
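System: human fibrin DD(E); quantity: Fibrin-DD(E) at 2 µM final; also added: fluorescent Tn7 probe at 0.1 µM; compound dosing: single nominal test concentration of 8.3 µM per compound; schedule: 10 min preincubation, 3 h with tracer, room temperature; detection: fluorescence polarization of the labelled Tn7 tracer; repeats: one replicate per compound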
MT1-MMP act inh = blockers of MT1-MMP proenzyme processing, primary screen, HT1080 RFP-PRO-GFP cells, GFP/RFP fluorescence | GFP/RFP ratio change, % at 20 µM | actives 0.061% (n = 360,000) | GFP/RFP ratio fluorescence, overnight; percent of plate control window, DMSO zero | Matrix metalloproteinase-14 (Homo sapiens), P50281;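 active means GFP/RFP ratio change of at least 30% with cell ATP level not reduced by more than half and red fluorescence within 50% of control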
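Compound: 20 µM single dose, 1% DMSO / System: HT1080 RFP-PRO-GFP cells / Controls: DMSO and RFP-L50D-GFP cell wells / Read-out basis: GFP/RFP fluorescence ratio / Schedule: overnight compound exposure at 37 °C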
Active calls of the source: *; nt = no result shown. Sampled rows, rich in hits. Any-hit rate of the full collection: about 1.4%.

SMILES	DAGLB inh	Tn6 DDE FP	Cardio protect	TAG inh	DDE Tn7 FP inh	MT1-MMP act inh
O=C(N/N=C/c1cc([N+](=O)[O-])ccc1O)c1cccc2cc[nH]c12	8	-6	24	61*	-1	22
CC1CN(c2nn3c(=O)c4ccccc4nc3c3ccccc23)CC(C)O1 (centres undefined)	-1	-4	65*	0	-4	12
COC(=O)[C@H]1C[C@@]2(O)CN(S(=O)(=O)c3ccc(C)cc3)C[C@@]2(OC(=O)NCC2CCCCC2)C[C@H]1C(=O)OC	1	-6	-2	-47	10	1
COc1cc(OC)cc(-c2cc3nc(C)c(CCC(=O)Nc4nc(C)cs4)c(C)n3n2)c1	-2	5	64*	-9	-3	-4
Cc1nc2nc(C)n(CCN3CCOCC3)c(=O)c2c(-c2cccc([N+](=O)[O-])c2)c1C(=O)CCCCCCCCCCN1CCC(c2ccccc2)(c2ccccc2)CC1	7	-3	-21	127*	4	-12
O=C1CC2c3cc(-c4cc5ccccc5o4)ccc3CCN2C(=O)CN1Cc1ccccc1 (centres undefined)	nt	1	nt	nt	5	nt
CC1=C(CC[C@@H](C)CO)OC2CC3C4CCC5CC(O)CCC5(C)C4CC(=O)C3(C)C12 (some centres undefined)	-1	-4	50*	nt	-11	2
CC(C)[C@H]1Cn2nncc2Cn2c3ccccc3c(=O)n21	nt	1	nt	nt	3	nt
CNC(=S)N/N=C/c1cc(Br)cc(Br)c1O	17	-4	44	-1	-1	4
O=C(CN1C(=O)C2CC=CCC2C1=O)Nc1nc(-c2ccc(F)c(F)c2)cs1 (centres undefined)	-1	-5	82*	24	-6	6
O=C(CC(c1ccccc1)c1ccccc1)NCc1cccnc1	-2	0	0	nt	-1	-2
Cc1cc(C)cc(N(CCC#N)C(=O)COC(=O)Cn2[nH]c(=O)c3ccccc3c2=O)c1	3	9	77*	-2	-3	4
Cc1c(C(=O)NCc2ccccc2)oc2ccc(S(=O)(=O)N3CCC4(CC3)OCCO4)cc12	-4	-1	11	-6	2	5
CC(C)(C)OC(=O)CNC(=O)c1[nH]cnc1C(=O)NCC(=O)OCc1ccccc1	-4	2	105*	1	8	-4
CCN(CC)c1ccc2cc(-c3nnc(-c4ccncc4)o3)c(=O)oc2c1	-77	-6	65*	nt	-32	-291
O=C(CC(C(=O)O)c1cccc(Cl)c1)c1ccccc1 (centres undefined)	0	-3	-1	nt	-2	0
CC1=C([N+](=O)[O-])C(c2ccccc2)C2=C(N1)c1ccccc1C2=O (centres undefined)	23	0	0	60*	5	13
O=C(COc1cccc2c1CCNC2=O)Nc1ccc(F)cc1	-1	-2	51*	15	-2	-3
COc1ccc(NC(=O)/C(Cl)=C(/Cl)S(=O)Cc2ccccc2)cn1 (centres undefined)	8	-4	-33	96*	-4	-21
C/C(=N\NC(=O)CSCc1ccccc1Cl)c1cc(O)ccc1O	6	-1	51*	2	3	4
O=c1[nH]c(=S)[nH]c2nc(-c3ccccc3)cnc12	2	1	-1	4	-2	5
COc1cc(C(CC(=O)N2CCCC2)c2c(OC)cc(OC)c3c(-c4ccccc4)cc(=O)oc23)cc(OC)c1OC (centres undefined)	-1	1	-3	1	0	-8
Cc1ccccc1Oc1nc(-c2ccccn2)nc2ccccc12	1	-1	-6	57*	0	-1
CCCCCc1ccc(NC(=O)OCCN2C(=O)CCC23CCC(c2ccccc2)CC3)cc1 (centres undefined)	nt	3	nt	nt	-3	nt
CCN(Cc1nc2cc(Cl)ccc2c(=O)[nH]1)C(=O)c1nn(C)c(=O)c2ccccc12	-2	4	10	3	4	4
SMILES	DAGLB inh	Tn6 DDE FP	Cardio protect	TAG inh	DDE Tn7 FP inh	MT1-MMP act inh
CC(=O)N1CCCN(S(=O)(=O)c2ccc3c(c2)oc(=O)n3C)CC1	nt	1	nt	nt	-3	nt
O=[N+]([O-])c1ccc(Sc2cccc[n+]2[O-])c2nonc12	1	-2	-18	102*	-8	-130
COc1ccc2[nH]c(=O)c(CN(Cc3nnnn3Cc3ccco3)C3CCCCC3)cc2c1	10	3	44	15	4	-9
Cc1onc(C(=O)N2CCN(C(c3ccc(Cl)cc3)c3ccc(Cl)cc3)CC2)c1[N+](=O)[O-]	nt	-5	nt	nt	1	nt
O=C1c2cccc(Sc3ccccc3)c2C(=O)c2c(Sc3ccccc3)cccc21	nt	8	1	78*	-1	9
COc1ccc(-c2cc(C(=O)N(C)Cc3nc4ccccc4c(=O)[nH]3)c3ccccc3n2)cc1OC	3	-17	66*	19	-6	-7
COc1cc2c(c(OC)c1OC)C1(CCCCC1)CC2NS(=O)(=O)C(C)C (centres undefined)	nt	-12	nt	nt	-11	nt
O=C(NC1CCCCN(Cc2cccc(C(F)(F)F)c2)C1=O)c1cccc([N+](=O)[O-])c1 (centres undefined)	nt	-3	nt	nt	2	nt
CC(C)(C)c1ccc(C(O)CCCN2CCC(C(O)(c3ccccc3)c3ccccc3)CC2)cc1 (centres undefined)	2	6	-44	62*	-1	-5
O=c1oc2c3c4c(cc2s1)CCCN4CCC3	-6	2	2	11	7	-53
O=C(c1cc2nc(-c3ccccc3)cc(-c3ccccc3)n2n1)N1CCN(C(=O)c2ccco2)CC1	-2	1	104*	-1	-5	-1
Nc1ncnc2c1ncn2[C@@H]1O[C@H](COP(=O)(O)O)[C@@H](O)[C@H]1O	1	0	41	-6	3	3
C[C@H]1C2CC(OC(=O)Nc3ccc4c(c3)OCO4)C(C2)[C@H]2CCCCN21 (some centres undefined)	nt	1	nt	nt	0	nt
COCc1cc(C)nc(OCC(=O)N/N=C/c2ccccc2O)c1C#N	1	2	28	-25	2	6
Cc1ccc(-n2c(SCC(=O)C(C)(C)C)nnc2-c2cccc(C)c2)cc1	nt	-6	nt	nt	1	nt
CCOC(=O)[C@]12CCCC3=C1N(CCC3)C(=O)[C@@H](CC(=O)NCCCCc1ccccc1)C2	nt	1	nt	nt	-6	nt
